This note sets out measurements from paper PMC10619633 (Chemical Science, 2023).

Series [1] in a line: Spectroscopic properties and 1O2 quantum yield in MeCN. The series is classed as physicochemical. The note with it: for Φ Δ (1O2 quantum yield): irradiation at 450 nm, [Ru(bpy)3]Cl2 as reference.
The subject of series [2] is RPE-1 cells. The series can be described thus: Dark cytotoxicity, resazurin assay, non-cancerous RPE-1. The series is classed as cell-based. The settings on record: read-out: Cytotoxicity IC50 Dark, RPE-1, normoxia (20%). Background: Resazurin is reduced to fluorescent resorufin, in cell work by metabolically active cells.
For series [3], the system named is A549 cells. The series can be described thus: Cellular uptake inhibition by acetazolamide pre-incubation, ICP-MS. The series is classed as cell-based, Human. The note with it: A549, complex 5 μM 4 h, acetazolamide 50 μM 2 h pre-incubation.
Series [4] relates to A549 cells. Description: Cellular uptake by ICP-MS. The series is classed as cell-based, Human. The settings on record: A549, 5 μM, 4 h. The method in brief: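 Test Os(II) complexes were added at 5 μM to A549 cells for 4 h under normoxic or hypoxic conditions. Uptake was quantified by ICP-MS from the cellular Ru/Os concentration. Experiments were done in triplicate.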
Series [5] can be described thus: Octanol/PBS partition coefficient. In kind it is physicochemical. The note with it: room temperature, PF6- salts. The method in brief: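 Partitioning measured between octanol and PBS; PBS replaced water to limit pH effects on log P. Complexes were tested as PF6− salts, whereas the biological assays used chloride salts.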
The test system of series [6] is A549 cells. Description: Cellular fraction. In kind it is cell-based, Human. The settings on record: A549, 24 h co-incubation, nuclei/cytoplasm isolated, ICP-MS. The essentials:
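Test complexes were incubated with A549 cells for 24 h. Nuclei and cytoplasm were then isolated, and each fraction was analysed by ICP-MS for Ru or Os content to give the distribution between compartments. Experiments were done in triplicate.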

The nature of series [7]: Solubility in water. The series is classed as physicochemical.

pIC50: −log10 of the molar value. A value given as a limit tells only on which side of the number the result lay.

`[Cl][Ru][Cl].c1ccc(-c2ccccn2)nc1.c1ccc(-c2ccccn2)nc1.c1ccc(-c2ccccn2)nc1` [Ru(bpy)3, [Ru(bpy)3]Cl2, reference compound]: in series [1], the “Φ em (luminescence quantum yield)” value was 8%, the “λ em (emission maximum)” value is 608 nm, the “τ (fluorescence lifetime)” value was 159 ns and the “Φ Δ (1O2 quantum yield)” value amounted to 77%.
For “[Os(Bphen)2(bpy-(NH2)2)]2+(2PF6-) [complex 9]”, the pIC50 (in general, the IC50 on a negative log10 scale, so that one unit is a factor of ten) in series [2] is under 4.52. Besides, the “impact of acetazolamide pre-incubation on cellular uptake” value (“impact of acetazolamide pre-incubation” below) in series [3] is recorded as “negligible”. In addition, in series [4], the “cellular uptake under hypoxic compared to normoxic conditions” value is “notably reduced cellular uptake under hypoxic conditions”.
Turning to “[Os(Bphen)2(bpy-(NHCH2CH2NH2)2-L2)]2+(2PF6-).(L= N4-Succinoylsulfanilamide) [complex 12]”, in series [2], the pIC50 is under 4.00. Moreover, the “Φ em (luminescence quantum yield)” value in series [1] worked out at 0%. For the same compound, in series [3], the “impact of acetazolamide pre-incubation” value is “notably reduced”. In series [5], the “log P (octanol/PBS partition coefficient)” value is “greater than 1”. For the same compound, in series [6], the “fraction localized within the cytoplasm” value was “over 80%”. Besides, the “cellular uptake under hypoxic compared to normoxic conditions” value in series [4] amounted to 1.3 times. The solubility in water entry in series [7] is on record as “good solubility in water”.
For the compound “[Os(Bphen)2(bpy-(NHCH2CH2NH2)2-L)]2+(2PF6-).(L= N4-Succinoylsulfanilamide) [complex 11]”, the pIC50 in series [2] was under 4.00. Further, the “Φ em (luminescence quantum yield)” value in series [1] is given as 0%. Also, the “impact of acetazolamide pre-incubation” value in series [3] is “notably reduced”. Also, in series [5], the “log P (octanol/PBS partition coefficient)” value is listed as “greater than 1”. Besides, in series [7], the solubility in water entry is listed as “good solubility in water”.
“[Ru(Bphen)2(bpy-(NH 2)2)]2+(2PF6-) [complex 3]”: the pIC50 in series [2] was under 4.00. For the same compound, the “impact of acetazolamide pre-incubation” value in series [3] was “negligible”.
For “[Ru(Bphen)2(bpy-(NH CH 2CH2NH2)2-L2)]2+(2 P F 6-).(L= N4-Succinoylsulfanilamide) [complex 6]”, the pIC50 in series [2] is under 4.00. Further, in series [1], the “Φ em (luminescence quantum yield)” value was 2%, the “λ em (emission maximum)” value came to 675 nm, the “τ (fluorescence lifetime)” value turned out to be 117 ns and the “Φ Δ (1O2 quantum yield)” value is 77%. Moreover, in series [3], the “impact of acetazolamide pre-incubation” value was “notably reduced”. Also, the “log P (octanol/PBS partition coefficient)” value in series [5] is reported as “greater than 1”. Further, the “fraction localized within the cytoplasm” value in series [6] was “over 80%”. The solubility in water entry in series [7] was “good solubility in water”.
For “[Ru(Bphen)2(bpy-(NH CH 2CH2NH2)2-L)]2+(2PF6-).(L= N4-Succinoylsulfanilamide) [complex 5]”, the pIC50 in series [2] was under 4.00. Also, in series [1], the “Φ em (luminescence quantum yield)” value turned out to be 2%, the “λ em (emission maximum)” value worked out at 674 nm, the “τ (fluorescence lifetime)” value is 122 ns and the “Φ Δ (1O2 quantum yield)” value is 77%. In addition, the “impact of acetazolamide pre-incubation” value in series [3] is on record as “notably reduced”. Moreover, the solubility in water entry in series [7] is on record as “good solubility in water”.
